In ChEMBL document CHEMBL3804777, “Identification and Preclinical Pharmacology of BMS-986104: A Differentiated S1P1 Receptor Modulator in Clinical Trials” (ACS Med Chem Lett, 2016):
Each block holds one compound with its values, some of them ahead of it.

Columns and labels:
[1] = target: T1, Sphingosine 1-phosphate receptor 3 (Homo sapiens, UniProt Q99500); experiment: Agonist activity at human S1P3 receptor by GTPgammaS binding assay; type: functional
Mus musculus [2] = experiment: Reduction of blood lymphocyte level in BALB/c mouse administered through oral gavage after 24 hrs by hematology analysis; type: functional, organism-based
[3] = target: T2, Sphingosine 1-phosphate receptor 1 (Homo sapiens, UniProt P21453); experiment: Agonist activity at human S1P1 receptor expressed in CHO cells assessed as cAMP accumulation after 30 mins by HTRF analysis; type: functional, cell-based
T2 sequence (P21453 whole entry): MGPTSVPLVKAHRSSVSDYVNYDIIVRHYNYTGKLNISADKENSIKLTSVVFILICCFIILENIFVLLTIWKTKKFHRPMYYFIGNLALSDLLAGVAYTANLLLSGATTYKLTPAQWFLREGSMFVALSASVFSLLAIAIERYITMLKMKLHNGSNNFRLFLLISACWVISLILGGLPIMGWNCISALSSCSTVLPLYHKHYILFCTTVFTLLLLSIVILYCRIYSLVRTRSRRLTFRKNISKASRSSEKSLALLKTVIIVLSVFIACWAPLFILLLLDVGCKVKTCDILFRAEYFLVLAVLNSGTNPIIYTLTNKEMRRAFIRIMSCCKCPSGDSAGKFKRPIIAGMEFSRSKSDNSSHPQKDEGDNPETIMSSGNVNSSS

Heart [4] = experiment: Toxicity in guinea pig heart assessed as reduction in ventricular rate at 1000 nM after 10 mins by ECG analysis; type: tissue-based, Cavia porcellus, Cardiac ventricle; conditions: 1 µM
Procedure, shortened: (§1)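 Isolated guinea pig hearts perfused with the phosphate at the stated concentrations; ventricular rate and atrioventricular conduction (third-degree AV block) monitored.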

[5] = Toxicity in human-inducible pluripotent stem cell-derived Cardiomyocyte assessed as reduction in cardiomyocyte beating at 1 nM after 2 hrs; conditions: cardiac muscle cell, 0.001 µM
Procedure, shortened: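 Cultured human iPSC-derived cardiomyocytes expressing S1P1 and S1P3, exposed to a range of concentrations of the phosphate; beating rate measured and the no-effect concentration determined.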

Heart [6] = experiment: Toxicity in guinea pig heart assessed as third degree AV block at 100 nM after 10 mins by ECG analysis; type: tissue-based, Cavia porcellus; conditions: 0.1 µM; procedure, shortened: as §1
[7] = target: T2, Sphingosine 1-phosphate receptor 1; experiment: Agonist activity at human S1P1 receptor expressed in CHO cells co-expressing GFP assessed as cellular internalization after 45 mins by Hoechst assay; type: cell-based
[8] = target: T3, Sphingosine 1-phosphate receptor 4 (Homo sapiens, UniProt O95977); experiment: Agonist activity at human S1P4 receptor by GTPgammaS binding assay; type: functional
T3 sequence (O95977 whole entry): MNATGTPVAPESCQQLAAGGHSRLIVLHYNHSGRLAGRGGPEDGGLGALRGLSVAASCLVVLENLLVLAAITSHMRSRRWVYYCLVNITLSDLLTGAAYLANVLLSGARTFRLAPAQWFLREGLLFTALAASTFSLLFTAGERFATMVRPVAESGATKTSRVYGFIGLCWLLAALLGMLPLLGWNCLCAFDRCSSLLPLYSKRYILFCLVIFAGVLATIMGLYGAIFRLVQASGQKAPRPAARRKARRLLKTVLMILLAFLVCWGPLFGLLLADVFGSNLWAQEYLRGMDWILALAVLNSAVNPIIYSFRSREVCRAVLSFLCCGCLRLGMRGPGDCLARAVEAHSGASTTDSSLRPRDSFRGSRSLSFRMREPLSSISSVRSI

Heart [9] = experiment: Toxicity in guinea pig heart assessed as third degree AV block at 1000 nM after 10 mins by ECG analysis; type: tissue-based, Cavia porcellus; conditions: 1 µM; procedure, shortened: as §1
[10] = target: Sphingosine 1-phosphate receptor 5 (Homo sapiens, UniProt Q9H228); experiment: Agonist activity at human S1P5 receptor by GTPgammaS binding assay; type: functional
Chain of Sphingosine 1-phosphate receptor 5 (Q9H228 whole entry): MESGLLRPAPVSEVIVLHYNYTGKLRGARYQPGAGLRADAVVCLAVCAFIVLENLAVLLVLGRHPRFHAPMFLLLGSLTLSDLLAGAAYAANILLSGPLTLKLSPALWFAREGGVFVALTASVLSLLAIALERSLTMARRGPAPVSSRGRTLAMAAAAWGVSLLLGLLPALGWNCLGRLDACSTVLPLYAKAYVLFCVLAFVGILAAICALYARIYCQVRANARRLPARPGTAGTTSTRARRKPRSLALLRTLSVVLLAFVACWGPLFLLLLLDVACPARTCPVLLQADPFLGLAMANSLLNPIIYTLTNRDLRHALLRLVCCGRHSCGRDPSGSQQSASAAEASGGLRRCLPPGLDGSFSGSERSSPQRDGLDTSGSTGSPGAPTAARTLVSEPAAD

[11] = target: T2, Sphingosine 1-phosphate receptor 1; experiment: Agonist activity at human S1P1 receptor expressed in CHO cells assessed as ERK phosphorylation after 7 mins by alphaLISA; type: cell-based
[12] = target: T1, Sphingosine 1-phosphate receptor 3; experiment: Antagonist activity at human S1P3 receptor by GTPgammaS binding assay; type: functional
Heart [13] = experiment: Toxicity in guinea pig heart assessed as reduction in ventricular rate at 100 nM after 10 mins by ECG analysis; type: tissue-based, Cavia porcellus, Cardiac ventricle; conditions: 0.1 µM; procedure, shortened: as §1
[14] = Drug metabolism in BALB/c mouse whole blood assessed as whole blood phosphate area ratio at 10 uM after 4 hrs by LC/MS/MS analysis; type: ADME, tissue-based
Procedure, shortened: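 Mouse whole blood incubated with the amino-alcohol prodrug; phosphorylated product measured by LC/MS/MS after 4 h to give the relative extent of phosphate ester formation.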

Mus musculus [15] = experiment: Reduction of blood lymphocyte level in BALB/c mouse at 1 mg/kg administered through oral gavage after 24 hrs by hematology analysis; type: functional; parameters: scale not given: the % may be the effect or the level left
Procedure, shortened: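 Mice given a single oral 1 mg/kg dose; circulating lymphocytes counted 24 h later as the pharmacodynamic marker.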

Blood [16] = experiment: Drug metabolism in BALB/c mouse blood assessed as formation of phosphate ester metabolite at 10 mg/kg administered through oral gavage after 4 hrs by LC/MS/MS analysis; type: ADME, organism-based; conditions: in vivo
Procedure, shortened: (§2)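 Mouse PK study: alcohol prodrug given orally at 10 mg/kg, and formation of the phosphate metabolite in blood measured.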

Blood [17] = experiment: Drug metabolism in BALB/c mouse blood assessed as formation of phosphate ester metabolite at 10 mg/kg administered through oral gavage after 24 hrs by LC/MS/MS analysis; type: ADME, organism-based; conditions: in vivo; procedure, shortened: as §2
Heart [18] = experiment: Toxicity in guinea pig heart assessed as third degree AV block at 300 nM after 10 mins by ECG analysis; type: tissue-based, Cavia porcellus; conditions: 0.3 µM; procedure, shortened: as §1

T1 sequence (Q99500 whole entry): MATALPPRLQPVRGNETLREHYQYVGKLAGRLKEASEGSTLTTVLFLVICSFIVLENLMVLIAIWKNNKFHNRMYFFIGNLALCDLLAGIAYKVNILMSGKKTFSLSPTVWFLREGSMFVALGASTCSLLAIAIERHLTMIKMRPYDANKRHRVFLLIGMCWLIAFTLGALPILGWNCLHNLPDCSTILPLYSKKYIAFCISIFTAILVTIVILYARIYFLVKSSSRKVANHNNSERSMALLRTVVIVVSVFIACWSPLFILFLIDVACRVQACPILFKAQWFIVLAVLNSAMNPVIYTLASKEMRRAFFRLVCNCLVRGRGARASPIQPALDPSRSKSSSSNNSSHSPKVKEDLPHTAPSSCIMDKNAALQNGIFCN

- EC50 [1]: > 1000 nM
- EC50 (Mus musculus [2]): 7.9 nM
- EC50 [3]: 6 pM
- EC50 [7]: 0.114 nM
- EC50 [8]: 10.5 nM
- EC50 [10]: 10.7 nM
- EC50 [11]: 8.16 nM
- IC50 [12]: > 1000 nM
Compound: CCCCCC[C@@H]1CCc2cc([C@H]3CC[C@](N)(COP(=O)(O)O)C3)ccc2C1
- ED50 (Mus musculus [2]; po): 0.12 mg/kg
- Activity (Heart [4]): Toxic
- Activity [5]: Non-toxic
- Activity (Heart [6]): Non-toxic
- Activity (Heart [9]): Toxic
- Activity (Heart [13]): Non-toxic

- Ratio [14]: 0.03
Compound: CCCCCCC1CCc2cc(C3CCC(N)(CO)C3)ccc2C1 (stereo in doubt; 3e)

- Ratio [14]: 0.6
Compound: CCCCCCC1CCc2cc(C3CCC(N)(CO)C3)ccc2C1 (stereo in doubt; 3f)
- Activity (Mus musculus [15]): 80%

- Drug metabolism (Blood [16]): 12 nM
- Ratio [14]: 0.14
- Drug metabolism (Blood [17]): 46 nM
Compound: CCCCCCC1CCc2cc(C3CCC(N)(CO)C3)ccc2C1 (stereo in doubt; 3c)
- Activity (Mus musculus [15]): 18%

- Drug metabolism (Blood [16]): < 9.8 nM
- Ratio [14]: 0.07
- Drug metabolism (Blood [17]): 14 nM
Compound: CCCCCCC1CCc2cc(C3CCC(N)(CO)C3)ccc2C1 (stereo in doubt; 3a)
- Activity (Mus musculus [15]): 12%

Compound: CCc1cc(/C(C)=N/OCc2ccc(C3CCCCC3)c(C(F)(F)F)c2)ccc1CN1CC(C(=O)O)C1 [SIPONIMOD]
- Activity (Heart [18]): Toxic
- Activity (Heart [13]): Toxic
